Shown are actives, neighbours in structure and some others; about 2.5% of the full set was active somewhere.
TRPC4 block: TRPC4 (mouse) channel inhibition; Q9QUQ5; HEK293 TRPC4beta/mu-opioid, DAMGO-evoked Fluo4 calcium flux; stronger effect = lower value; B-score at 10 µM; hit rate 0.39% among 300,000; AID 2247;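 active = B-score over 3 SD under the library average, no early fluorescence shift, positive overall ratio signal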
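Assay system: HEK293 cells with stable TRPC4beta plus mu-opioid receptor expression. Dosing: single dose. Measured by: Fluo4 Ca2+ flux fluorescence. Also added: DAMGO in two steps, submaximal then maximal. Read-out: B score from integrated Fluo4 fluorescence ratio.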
TRPC6 act: mouse TRPC6 channel activation. Q61143. HEK293-TRPC6 membrane potential dye fluorescence; stronger effect = higher value. B-score at 10 µM. hit rate 0.13% among 310,000. AID 2550;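 active = B-score of the integrated fluorescence ratio above library mean plus 3 SD, and starting fluorescence ratio within library mean plus 5 SD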;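 also: higher score means more depolarization so channel activation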
TRPC6 inhibitor: blocks the mouse TRPC6 cation channel. AID 2553. B-score at 10 µM. hit rate 1.1% among 310,000. Q61143. HEK293-TRPC6, membrane potential dye, ACh-evoked depolarization; stronger effect = lower value;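 active = B-score under library mean minus 3 SD, initial fluorescence not abnormally high, positive integrated signal ratio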;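 also: B-score derived from integrated fluorescence ratio over the kinetic read; more negative B-score means stronger inhibition of depolarization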
TRPC4 agonist: activators of mouse TRPC4 channel. Q9QUQ5. HEK293 TRPC4beta/mu-opioid, Fluo4 calcium fluorescence; stronger effect = higher value. B-score at 10 µM. hit rate 0.49% among 310,000. AID 2237;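 active = B-score above 5 SD of library B-scores, and initial fluorescence ratio not above library mean plus 5 SD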;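 also: positive B-score marks a calcium rise read as TRPC4 activation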
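System – HEK293 cells stably co-expressing mouse TRPC4beta and mu-opioid receptor · Signal – Fluo4 calcium-sensitive dye fluorescence, kinetic, 1 Hz baseline · Benchmarks – buffer (low) and maximal DAMGO (high) · Read-out – B score of integrated fluorescence ratio per well · Incubation – dye loading 45 min room temperature, 110 s kinetic read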
TRPC4 potent: allosteric potentiators of mouse TRPC4 channel. B-score at 10 µM. HEK293 TRPC4beta/mu-opioid, DAMGO EC20, Fluo-4 Ca2+ flux; stronger effect = higher value. Q9QUQ5. hit rate 0.42% among 310,000;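 active = B-score of calcium response area above 5 SD of library B-scores, with initial fluorescence ratio within 5 SD of library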;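 also: B-score of integrated fluorescence ratio over time as area under calcium response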
DSG3 Ab inh: human desmoglein-3 autoantibody binding inhibition. P32926. DSG3-coupled beads, scFv-anti-DSG3-GFP binding, flow cytometry; stronger effect = lower value. binding (percent of control), % at 10 µM. hit rate 0.48% among 310,000;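 active = binding more than 3 SD below its plate's average and above zero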;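 also: hits lower antibody fragment binding to DSG3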
Target sequence (P32926 whole entry, looked up, the tested form may be a part): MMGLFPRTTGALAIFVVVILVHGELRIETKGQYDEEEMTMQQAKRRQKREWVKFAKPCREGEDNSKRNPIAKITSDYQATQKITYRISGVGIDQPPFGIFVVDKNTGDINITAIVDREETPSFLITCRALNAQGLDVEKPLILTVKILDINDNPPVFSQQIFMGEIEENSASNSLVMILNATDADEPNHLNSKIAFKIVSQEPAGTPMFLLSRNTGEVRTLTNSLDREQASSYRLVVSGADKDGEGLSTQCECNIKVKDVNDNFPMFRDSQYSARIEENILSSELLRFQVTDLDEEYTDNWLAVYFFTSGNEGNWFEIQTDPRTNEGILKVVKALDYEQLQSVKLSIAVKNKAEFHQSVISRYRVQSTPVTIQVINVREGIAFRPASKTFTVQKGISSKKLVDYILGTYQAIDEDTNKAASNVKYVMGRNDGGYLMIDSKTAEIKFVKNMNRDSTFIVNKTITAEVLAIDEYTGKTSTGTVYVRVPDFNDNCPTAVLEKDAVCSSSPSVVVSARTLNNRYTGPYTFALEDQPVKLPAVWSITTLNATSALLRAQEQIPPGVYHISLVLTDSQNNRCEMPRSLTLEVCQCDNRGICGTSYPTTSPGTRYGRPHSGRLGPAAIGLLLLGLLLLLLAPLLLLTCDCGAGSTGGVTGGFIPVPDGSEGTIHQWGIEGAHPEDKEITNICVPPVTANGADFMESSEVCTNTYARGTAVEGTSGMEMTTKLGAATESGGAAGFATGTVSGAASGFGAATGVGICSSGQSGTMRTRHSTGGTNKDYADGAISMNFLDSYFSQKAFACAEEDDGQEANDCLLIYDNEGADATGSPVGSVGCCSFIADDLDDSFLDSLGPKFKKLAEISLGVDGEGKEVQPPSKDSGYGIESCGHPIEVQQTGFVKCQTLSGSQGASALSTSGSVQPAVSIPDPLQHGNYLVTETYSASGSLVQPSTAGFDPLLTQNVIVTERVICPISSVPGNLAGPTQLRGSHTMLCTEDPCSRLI
An asterisk follows results filed as active.

What do the screens show for `CNC(=O)Oc1ccc(N(C)C)cc1C(C)C`?
TRPC4 block: inactive; TRPC6 act: inactive; TRPC6 inhibitor: inactive; TRPC4 agonist: inactive; TRPC4 potent: inactive; DSG3 Ab inh: 88

Results for CCOC(=O)C1=C(C)OC(N)=C(C#N)C12C(=O)N(C)c1ccccc12 (stereo not drawn) ?
TRPC4 block: inactive; TRPC6 act: inactive; TRPC6 inhibitor: inactive; TRPC4 agonist: inactive; TRPC4 potent: inactive; DSG3 Ab inh: 107

How did O=C(CCC(=O)N1CCC2(CC1)OCCO2)Nc1nnc(C2CCCCC2)s1 do in these assays?
TRPC4 block: inactive; TRPC6 act: inactive; TRPC6 inhibitor: inactive; TRPC4 agonist: inactive; TRPC4 potent: inactive

Results for C/C(=C\c1ccc(N(C)C)cc1)[N+](=O)[O-] ?
TRPC4 block: inactive; TRPC6 act: inactive; TRPC6 inhibitor: inactive; TRPC4 agonist: inactive; TRPC4 potent: inactive; DSG3 Ab inh: 101

How did COc1ccc(OC)c(N2Cc3ccccc3C2=N)c1 do in these assays?
TRPC4 block: -7*; TRPC6 act: inactive; TRPC6 inhibitor: inactive; TRPC4 agonist: inactive; TRPC4 potent: inactive; DSG3 Ab inh: 94

Results for Cn1c(O)c(Cc2cccc(Cl)c2Cl)c(=O)n(C)c1=O ?
TRPC4 block: inactive; TRPC6 act: inactive; TRPC6 inhibitor: inactive; TRPC4 agonist: inactive; TRPC4 potent: inactive; DSG3 Ab inh: 105

What do the screens show for `O=C(Nc1ccc(F)cc1)OC1CN2CCC1CC2` (stereo not drawn)?
TRPC4 block: inactive; TRPC6 act: inactive; TRPC6 inhibitor: inactive; TRPC4 agonist: inactive; TRPC4 potent: inactive; DSG3 Ab inh: 110

How did O=C(CCCc1ccc(N(CCCl)CCCl)cc1)NCc1ccccc1 do in these assays?
DSG3 Ab inh: 109

What do the screens show for `CC1CC(C)CN(CC(=O)c2ccc(OC(F)F)cc2)C1` (stereo not drawn)?
TRPC4 block: inactive; TRPC6 act: inactive; TRPC6 inhibitor: inactive; TRPC4 agonist: 52*; TRPC4 potent: inactive; DSG3 Ab inh: 130

How did COc1ccc(NP(=O)(Nc2ccc(OC)cc2)Oc2ccccc2)cc1 do in these assays?
TRPC4 block: inactive; TRPC6 act: inactive; TRPC6 inhibitor: inactive; TRPC4 agonist: inactive; TRPC4 potent: 12*; DSG3 Ab inh: 102

What do the screens show for `CNCCc1nc(N)n[nH]1`?
TRPC4 block: inactive; TRPC6 act: inactive; TRPC6 inhibitor: inactive; TRPC4 agonist: 101*; TRPC4 potent: inactive; DSG3 Ab inh: 103

Results for Cn1c(N2CCNCC2)nc2ccccc21 ?
TRPC4 block: inactive; TRPC6 act: inactive; TRPC6 inhibitor: inactive; TRPC4 agonist: 105*; TRPC4 potent: inactive; DSG3 Ab inh: 113

Results for COc1ccc(OC)c(N2C(=O)/C(=C/c3ccco3)C(=O)NC2=S)c1 ?
TRPC4 block: inactive; TRPC6 act: inactive; TRPC6 inhibitor: inactive; TRPC4 agonist: inactive; TRPC4 potent: 10*

What do the screens show for `O=C1CC=C2C3CC4N(CCC45c4cc(O)c(O)cc4N1C25)CC3=CCBr` (stereo not drawn)?
DSG3 Ab inh: 54*

How did N=c1c[n+](CC23CC4CC(CC(C4)C2)C3)[n-]o1 do in these assays?
TRPC4 block: inactive; TRPC6 act: inactive; TRPC6 inhibitor: inactive; TRPC4 agonist: 211*; TRPC4 potent: inactive; DSG3 Ab inh: 97

Results for CCOC(=O)C1(c2ccccc2)CCN(CC(=O)Nc2ccc(C)cc2)CC1 ?
TRPC4 block: -8*; TRPC6 act: inactive; TRPC6 inhibitor: inactive; TRPC4 agonist: inactive; TRPC4 potent: inactive; DSG3 Ab inh: 102

Results for NCCc1ccccn1 ?
TRPC4 block: inactive; TRPC6 act: inactive; TRPC6 inhibitor: inactive; TRPC4 agonist: inactive; TRPC4 potent: inactive

Results for O=S(=O)(NC1CN2CCC1CC2)c1ccc(Cl)cc1 (stereo not drawn) ?
TRPC4 block: inactive; TRPC6 act: inactive; TRPC6 inhibitor: inactive; TRPC4 agonist: inactive; TRPC4 potent: inactive; DSG3 Ab inh: inconclusive

What do the screens show for `COc1ccc(-c2csc(NC(=O)COC(=O)Cc3ccccc3)n2)cc1OC`?
TRPC4 block: inactive; TRPC6 act: inactive; TRPC6 inhibitor: inactive; TRPC4 agonist: inactive; TRPC4 potent: inactive
